ChEMBL document CHEMBL1124180, “Asymmetric synthesis and properties of the enantiomers of the antibacterial agent 7-(3-aminopyrrolidin-1-yl)-1-(2,4-difluorophenyl)-1,4-dihydro-6- fluoro-4-oxo-1,8-naphthyridine-3-carboxylic acid hydrochloride” (J Med Chem, 1988)
Converted amounts (≈) assume the structure as drawn.

Key:
Mus musculus [1] = assay: In vivo activity against Escherichia coli Juhl(100X LD50), when administered po( each compound tested at 3 doses with 10 animals); assay type: functional
Summary of the method: (§1)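 Mice were challenged intraperitoneally with the organism. The compound was given orally as a total dose split into equal portions at 1 and 5 h post-infection. Three doses were used, with 10 animals per dose.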

Prevotella bivia [2] = assay: In vitro activity against t Bacteroides bivius(B 6140); assay type: functional
Summary of the method: (§2)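 Anaerobic MICs measured by agar dilution on Wilkins-Chalgren agar.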

Veillonella parvula = assay: In vitro activity against Veillonella parvula (ATCC 10790); assay type: functional; summary of the method: as §2
Bacteroides fragilis [3] = assay: In vitro activity against Bacteroides fragilis (SFM2906A); assay type: functional
Summary of the method: (§3)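 MIC determined under anaerobic conditions on Wilkins-Chalgren agar.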

Bacteroides fragilis [4] = assay: In vitro activity against Bacteroides fragilis (105AT25285); assay type: functional; summary of the method: as §3
Phocaeicola vulgatus [5] = assay: In vitro activity against Bacteroides vulgatus(SFBC 2375); assay type: functional; summary of the method: as §3
Mus musculus [6] = assay: In vivo activity against Pseudomonas aeruginosa A5007 (100X LD50), administered sc ( each compound tested at 3 doses with 10 animals); assay type: functional
Summary of the method: (§4)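 Mice were challenged intraperitoneally with the organism. The compound was given subcutaneously as a total dose split into equal portions at 1 and 5 h post-infection. Three doses were used, with 10 animals per dose.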

[7] = tested on: Prevotella melaninogenica; assay: In vitro activity against Bacteroides melaninogenicus (ATCC 25845).; assay type: functional; summary of the method: as §3
Phocaeicola vulgatus [8] = assay: In vitro activity against Bacteroides vulgatus(792); assay type: functional; summary of the method: as §3
Bacteroides fragilis [9] = assay: In vitro activity against Bacteroides fragilis (SFM2975-7); assay type: functional; summary of the method: as §3
[10] = tested on: Peptoniphilus asaccharolyticus; assay: In vitro activity against Peptococcus asaccharolyticus (ATCC 14963).; assay type: functional; summary of the method: as §3
Bacteroides fragilis [11] = assay: In vitro activity against Bacteroides fragilis (784); assay type: functional; summary of the method: as §3
Fusobacterium = assay: In vitro activity against Fusobacterium sp.(GS-10); assay type: functional; summary of the method: as §3
[12] = tested on: Bacteroides thetaiotaomicron; assay: microbe, parasite or virus in culture; details: ATCC 29741
Fusobacterium nucleatum = assay: In vitro activity against Fusobacterium nucleatum (ATCC 25586); assay type: functional; summary of the method: as §3
Peptostreptococcus = assay: In vitro activity against Peptostreptococcus sp.(TB-11); assay type: functional
Summary of the method: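 MIC for anaerobic bacteria, measured on Wilkins-Chalgren agar.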

Parvimonas micra [13] = assay: In vitro activity against Peptostreptococcus micros (ATCC 33270); assay type: functional; summary of the method: as §3
Finegoldia magna = assay: In vitro activity against Peptococcus magnus (ATCC 29328); assay type: functional; summary of the method: as §3
Cutibacterium acnes = assay: In vitro activity against Propionibacterium acnes (132); assay type: functional; summary of the method: as §3
Bacteroides fragilis [14] = assay: In vitro activity against Bacteroides fragilis (UC-2); assay type: functional; summary of the method: as §3
Hoylesella loescheii = assay: In vitro activity against Bacteroides loescheii (ATCC 15930).; assay type: functional; summary of the method: as §3
Mus musculus [15] = assay: In vivo activity against Escherichia coli Juhl(100X LD50), when administered sc( each compound tested at 3 doses with 10 animals); assay type: functional; summary of the method: as §4
Mus musculus [16] = assay: In vivo activity against Pseudomonas aeruginosa A5007 (100X LD50), administered po( each compound tested at 3 doses with 10 animals); assay type: functional; summary of the method: as §1
Prevotella disiens = assay: In vitro activity against Bacteroides disiens (ATCC 29426); assay type: functional; summary of the method: as §3
[17] = tested on: Peptostreptococcus anaerobius; assay: In vitro activity against Peptostreptococcus anaerobius (ATCC 27337); assay type: functional; summary of the method: as §3
Bacteroides fragilis [18] = assay: In vitro activity against Bacteroides fragilis (SFM2929-1); assay type: functional; summary of the method: as §3
Clostridium perfringens [19] = assay: In vitro activity against Clostridium perfringens (104AT13124); assay type: functional
[20] = tested on: Bacteroides thetaiotaomicron; assay: In vitro activity against Bacteroides thetaiotaomicron (SFM2975-2); assay type: functional; summary of the method: as §3
Thomasclavelia ramosa = assay: In vitro activity against Clostridium ramosum (7); assay type: functional; summary of the method: as §3
Prevotella bivia [21] = assay: In vitro activity against Bacteroides bivius(B 6140); assay type: functional; summary of the method: as §3
Clostridium perfringens [22] = assay: In vitro activity against Clostridium perfringens (SFBC 2026); assay type: functional
[23] = tested on: Bacteroides thetaiotaomicron; assay: In vitro activity against Bacteroides thetaiotaomicron (ATCC 29742); assay type: functional; summary of the method: as §3
[24] = tested on: Bacteroides thetaiotaomicron; assay: In vitro activity against thetaiotaomicron (ATCC 29741); assay type: functional; summary of the method: as §2
Clostridioides difficile [25] = assay: In vitro activity against Clostridium difficile (ATCC 17857); assay type: functional
Clostridioides difficile [26] = assay: In vitro activity against Clostridium difficile (ATCC 9689); assay type: functional
[27] = tested on: Bacteroides thetaiotaomicron; assay: In vitro activity against Bacteroides thetaiotaomicron (106); assay type: functional; summary of the method: as §3
Parvimonas micra [28] = assay: In vitro activity against Peptostreptococcus micros (ATCC 33270).; assay type: functional; summary of the method: as §3

Row | SMILES | MIC (Veillonella parvula) [µg/mL] | MIC (Bacteroides fragilis [3]) [µg/mL] | MIC (Bacteroides fragilis [4]) [µg/mL] | MIC (Phocaeicola vulgatus [5]) [µg/mL] | MIC [7] [µg/mL] | MIC (Phocaeicola vulgatus [8]) [µg/mL] | MIC (Bacteroides fragilis [9]) [µg/mL] | MIC [10] [µg/mL] | MIC (Bacteroides fragilis [11]) [µg/mL] | MIC (Fusobacterium nucleatum) [µg/mL] | MIC (Peptostreptococcus) [µg/mL] | MIC (Finegoldia magna) [µg/mL] | MIC (Bacteroides fragilis [14]) [µg/mL] | MIC (Hoylesella loescheii) [µg/mL] | MIC (Prevotella disiens) [µg/mL] | further results
1 | O=C(O)c1cn(C2CC2)c2cc(N3CCNCC3)c(F)cc2c1=O [CIPROFLOXACIN] | 0.25 (≈ 0.754 µM) | 4 (≈ 12.1 µM) | 4 (≈ 12.1 µM) | 8 (≈ 24.1 µM) | 2 (≈ 6.04 µM) | 8 (≈ 24.1 µM) | 8 (≈ 24.1 µM) | 2 (≈ 6.04 µM) | 4 (≈ 12.1 µM) | 4 (≈ 12.1 µM) | 2 (≈ 6.04 µM) | 0.25 (≈ 0.754 µM) | 4 (≈ 12.1 µM) | 8 (≈ 24.1 µM) | 2 (≈ 6.04 µM) | ED50 (Mus musculus [1]): 1.3 mg/kg; MIC (Prevotella bivia [2]): 2 µg/mL (≈ 6.04 µM); ED50 (Mus musculus [6]): 4.1 mg/kg; MIC (Fusobacterium): 4 µg/mL (≈ 12.1 µM); MIC [12]: 32 µg/mL (≈ 96.6 µM); MIC (Parvimonas micra [13]): 0.5 µg/mL (≈ 1.51 µM); MIC (Cutibacterium acnes): 2 µg/mL (≈ 6.04 µM); ED50 (Mus musculus [15]): 0.3 mg/kg; ED50 (Mus musculus [16]): 15.1 mg/kg; MIC [17]: 2 µg/mL (≈ 6.04 µM); MIC (Bacteroides fragilis [18]): 8 µg/mL (≈ 24.1 µM)
2 | CCC[C@@H]1C[C@@H](C(=O)N[C@@H]([C@H]2O[C@H](SC)[C@H](O)[C@@H](O)[C@H]2O)[C@H](C)Cl)N(C)C1 [CLINDAMYCIN] | 0.06 (≈ 0.141 µM) | 0.5 (≈ 1.18 µM) | 2 (≈ 4.71 µM) | < 0.015 | 0.03 (≈ 0.0706 µM) | < 0.015 | 2 (≈ 4.71 µM) | 0.06 (≈ 0.141 µM) | 1 (≈ 2.35 µM) | 0.25 (≈ 0.588 µM) | 0.06 (≈ 0.141 µM) | 1 (≈ 2.35 µM) | 0.5 (≈ 1.18 µM) | 0.5 (≈ 1.18 µM) | < 0.015 | MIC (Clostridium perfringens [19]): 0.03 µg/mL (≈ 0.0706 µM); MIC [20]: 0.5 µg/mL (≈ 1.18 µM); MIC (Thomasclavelia ramosa): 1 µg/mL (≈ 2.35 µM); MIC (Prevotella bivia [21]): < 0.015 µg/mL; MIC (Clostridium perfringens [22]): 0.25 µg/mL (≈ 0.588 µM); MIC [23]: 4 µg/mL (≈ 9.41 µM); MIC [24]: 8 µg/mL (≈ 18.8 µM); MIC (Clostridioides difficile [25]): 8 µg/mL (≈ 18.8 µM); MIC (Clostridioides difficile [26]): 4 µg/mL (≈ 9.41 µM); MIC [27]: 4 µg/mL (≈ 9.41 µM); MIC (Parvimonas micra [28]): 0.06 µg/mL (≈ 0.141 µM)
